A selection: hits, their analogues and other compounds. The true share with any hit is near 4.5%.
GPR7 antagonist: human neuropeptides B/W receptor 1 antagonism | P48145 | GPR7-expressing cells, fluorescence antagonist assay | inhibition, % at 4.4 µM | 1.1% of 290,000 active; in the data active means inhibition above about 16%, passing the limit was not always enough;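 further: cells stimulated with the agonist NPW; 0% = agonist with vehicle and 100% = vehicle without agonist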
TAAR1 antagonist: human TAAR1 antagonism. 1.5% of 360,000 active. CHO RD-HGA16 TAAR1, Fluo-8 calcium fluorescence, antagonist. inhibition, % at 3 µM. AID 624466;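 active means inhibition above a per-plate cutoff, the mean inhibition of test compounds on that plate plus 3 SD, cut at about 49% in these data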;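 further: 0% = DMSO plus EC80 beta-PEA response and 100% = DMSO alone without agonist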
Target sequence (Q96RJ0 whole entry, looked up): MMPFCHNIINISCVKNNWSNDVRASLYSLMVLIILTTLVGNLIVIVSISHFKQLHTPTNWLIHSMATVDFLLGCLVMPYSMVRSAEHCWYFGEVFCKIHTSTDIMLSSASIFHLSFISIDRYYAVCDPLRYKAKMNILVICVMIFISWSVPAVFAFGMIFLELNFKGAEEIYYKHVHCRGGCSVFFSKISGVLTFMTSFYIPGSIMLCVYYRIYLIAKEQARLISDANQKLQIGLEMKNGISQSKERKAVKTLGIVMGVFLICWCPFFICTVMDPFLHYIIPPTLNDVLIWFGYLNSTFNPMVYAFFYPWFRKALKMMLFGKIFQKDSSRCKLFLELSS
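Material: RD-HGA16 CHO cells with stable hTAAR1 and Gα16; Dosing: single nominal final test compound concentration of 3 µM; Schedule: seeding 17-24 h prior, 75-min 37 °C, 30-min RT dye loading; Detection: kinetic Fluo-8 calcium fluorescence measurement; Measure: % inhibition from peak post-agonist over basal fluorescence ratio; Benchmarks: vehicle and agonist controls.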
OX1R antag-1: human HCRTR1 antagonism; O43613; CHO/OX1R cells, Fluo-8 calcium fluorescence, orexin A; inhibition, % at 5 µM; 0.43% of 330,000 active; AID 434989;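 active means inhibition above its plate's threshold, mean inhibition of all tested compounds on the plate plus 3 SD, cut at about 37% in these data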;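 further: 0% = orexin A challenge wells and 100% = SB-334867-A antagonist wells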
CHO parental Ca: counter-screen for OX1R antagonists: effect in parental CHO cells | parental CHO-K1, ATP-induced calcium, Fluo-8 fluorescence | inhibition, % at 5.6 µM | 0.63% of 330,000 active | AID 463079;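 active means inhibition above that plate's mean sample inhibition plus 3 SD, cut at about 26% in these data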;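 further: 0% = ATP-challenged DMSO wells and 100% = DMSO wells without ATP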
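material = parental CHO cells | also added = ATP as calcium-mobilizing challenge | dosing = single point at 5.6 µM | detection = intracellular calcium via Fluo-8 no-wash fluorescent dye | read-out = % inhibition | benchmarks = low control ATP plus DMSO, high control DMSO only | repeats = one well per compound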
TAAR1 ag: human TAAR1 agonism; Q96RJ0; CHO RD-HGA16 TAAR1, Fluo-8 calcium fluorescence; vehicle wells 0%, saturating PEA agonist 100%; activation, % at 3 µM; 0.99% of 360,000 active; AID 624467;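 active means activation above the mean activation of all test compounds in the run plus 3 SD, cut at about 38% in these data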
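Assay system – CHO-derived RD-HGA16 cells with stable Gα16 and human TAAR1 · Compound dosing – one-point dosing at 3 µM (nominal) · Incubation – 17-24 h seeding, 75 min 37 °C dye, 30 min RT · Measured by – kinetic Fluo-8 calcium fluorescence · Control set – DMSO vehicle as 0%, PEA at EC100 as 100% · Repeats – single well for each compound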
OX1R antag-2: blocks the human orexin 1 receptor; O43613; OX1R-expressing cells, FRET antagonist read-out; inhibition, % at 6.6 µM; 1.8% of 330,000 active; AID 485270; in the data active means inhibition mostly above about 38%, no sharp cut-off; inactive means mostly below about 40%;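 further: 0% = agonist challenge alone and 100% = reference antagonist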
GPR7 antag conf: confirmation of human GPR7 antagonists. 52% of 2,400 active. shares compounds with GPR7 antagonist. GPR7-expressing cells, calcium fluorescence antagonist mode. inhibition, % at 4.4 µM; in the data active means inhibition above about 24%;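 further: stimulated with the GPR7 agonist NPW; 0% = agonist plus vehicle and 100% = vehicle alone without agonist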
MCHR1 antagonist: antagonizes human MCHR1, a GPR7 antagonist counter-screen | shares compounds with GPR7 antagonist | MCHR1-expressing cells, fluorescence antagonist assay | inhibition, % at 4.4 µM | 62% of 2,400 active | AID 2148; in the data active means inhibition above about 22%;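 further: 0% = vehicle with agonist and 100% = vehicle without agonist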
The depositor's hits bear a star.

`COc1ccc(OCC(=O)Nc2ccc(NC(=O)c3cccs3)c(OC)c2)cc1` gave GPR7 antagonist -9, TAAR1 antagonist -10, OX1R antag-1 -31, CHO parental Ca -20, TAAR1 ag 3 and OX1R antag-2 34.
CN1OC[C@@H]2CN(C(=O)c3ccc([N+](=O)[O-])cc3)[C@H](c3ccccc3Br)C[C@@H]21 was read as TAAR1 antagonist -28 and TAAR1 ag 0.
`COC(=O)c1c(NC(=O)c2nc3nc(C)cc(C(F)F)n3n2)sc2c1CCC2` gave GPR7 antagonist -9, TAAR1 antagonist -9, OX1R antag-1 -9, CHO parental Ca -14, TAAR1 ag 7 and OX1R antag-2 5.
`O=C1CCc2cc(S(=O)(=O)Nc3ccccc3)cc3c2N1CCC3` gave TAAR1 antagonist -10, OX1R antag-1 -8, CHO parental Ca -11, TAAR1 ag 1 and OX1R antag-2 6.
For Cc1nc2cc(NC(=O)c3ccc(S(=O)(=O)N(C)c4ccccc4)cc3)ccc2o1 the results were GPR7 antagonist 45*, TAAR1 antagonist 51*, OX1R antag-1 14, CHO parental Ca 21, TAAR1 ag 13, OX1R antag-2 16, GPR7 antag conf 63* and MCHR1 antagonist 81*.
Screening NC(=O)c1cc(S(=O)(=O)N2CCc3ccccc3C2)cs1 returned GPR7 antagonist 4, TAAR1 antagonist -7, OX1R antag-1 -32, CHO parental Ca -8, TAAR1 ag 1 and OX1R antag-2 2.
Screening O=C(O)CCn1c(=O)[nH]c(=O)n(CCC(=O)O)c1=O returned GPR7 antagonist 24*, TAAR1 antagonist -6, OX1R antag-1 -16, CHO parental Ca -10, TAAR1 ag 12, OX1R antag-2 10, GPR7 antag conf -2 and MCHR1 antagonist -7.
Screening COc1ccccc1-c1nc(SCC(=O)Nc2cc(C)on2)c2c(=O)n(C)c(=O)n(C)c2n1 returned GPR7 antagonist -10, TAAR1 antagonist -10, OX1R antag-1 -25, CHO parental Ca -8, TAAR1 ag 0 and OX1R antag-2 20.
Cc1cc(NC(=O)CCc2ccc(S(=O)(=O)N3CCOCC3)cc2)n(-c2ccccc2)n1 was read as GPR7 antagonist 30*, TAAR1 antagonist 0, OX1R antag-1 -3, CHO parental Ca -10, TAAR1 ag 3, OX1R antag-2 15, GPR7 antag conf -9 and MCHR1 antagonist 21.
For COc1cc(OC)c(CN2CCN(c3ccc(F)cc3)CC2)cc1Br the results were GPR7 antagonist 22*, TAAR1 antagonist 11, OX1R antag-1 -14, CHO parental Ca -9, TAAR1 ag 0, OX1R antag-2 9, GPR7 antag conf 17 and MCHR1 antagonist 18.
For Oc1ccc(Br)cc1/C=N/n1c(COc2ccccc2)n[nH]c1=S the results were GPR7 antagonist 2, TAAR1 antagonist -20 and TAAR1 ag -1.
`O=C(Nc1ccc(F)cc1)c1nc(S(=O)(=O)Cc2ccccc2)ncc1Cl` gave GPR7 antagonist 16, TAAR1 antagonist 25, OX1R antag-1 30, CHO parental Ca 26, TAAR1 ag -3 and OX1R antag-2 34.
Screening CC1(C)CC(C(CC(=O)N2CCCC2)Cc2ccccc2)CCO1 (stereo unspecified) returned GPR7 antagonist 23*, TAAR1 antagonist -10, OX1R antag-1 -21, CHO parental Ca -10, TAAR1 ag 6, OX1R antag-2 -1, GPR7 antag conf 9 and MCHR1 antagonist 14.
`Cc1ccc(-c2ocnc2C(=O)N2CCN(C(=O)c3cccs3)CC2)cc1` gave GPR7 antagonist 28*, TAAR1 antagonist -20, OX1R antag-1 -10, CHO parental Ca -16, TAAR1 ag 1, OX1R antag-2 22, GPR7 antag conf 21 and MCHR1 antagonist 7.

Compound activity: PubChem, The Scripps Research Institute Molecular Screening Center
